Experimental findings from ChEMBL document CHEMBL1159370, “A novel NO-production-inhibiting triterpene and cytotoxicity of known alkaloids from Euonymus laxiflorus” (J Nat Prod, 2003) are described below.

The subject of one data set is KB. Nature of the data set: Cytotoxicity against human KB cells. The format is functional. The note with it: read-out: ED50 (the source's name).
Another data set relates to COLO 205. The data set can be described thus: Cytotoxicity against human COLO205 cells. Format: functional. The note with it: read-out: ED50 (the source's name).
A short description of data set [1]: Cytotoxicity against mouse RAW264.7 cells assessed as cell viability by MTT reduction assay. The format is cell-based. Conditions: read-out: Activity. Put shortly:
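Viability was read by MTT reduction in RAW 264.7 macrophages exposed for 24 h at 37 °C to LPS (1 µg/mL) plus IFN-γ (50 U/mL) with the compound. Results are expressed relative to unstimulated basal control cells. Data are mean ± SEM of six experiments, each in triplicate.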
For orientation: Tetrazolium assays rely on reduction of a dye to a coloured formazan, in cell work by metabolically active cells.

For data set [2], the system named is RAW264.7. Nature of the data set: Inhibition of LPS/IFN-gamma-induced nitrite accumulation in mouse RAW264.7 cells at 0.2 mg/ml by Griess reagent assay. The format is functional. The gist of the method: (§1)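 RAW 264.7 cells were grown in DMEM with 10% heat-inactivated FCS at 37 °C under 5% CO2. Compound (DMSO vehicle, 0.02–0.5%) was added together with LPS (1 µg/mL) plus IFN-γ (50 U/mL) for 24 h. Medium nitrite was measured with Griess reagent (1% sulfanilamide, 0.1% naphthylenediamine, 5% phosphoric acid) at OD550 against sodium nitrite standards. Data are mean ± SEM of six experiments, each in triplicate.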

The subject of data set [3] is RAW264.7. Nature of the data set: Inhibition of LPS/IFN-gamma-induced nitrite accumulation in mouse RAW264.7 cells by Griess reagent assay. Format: functional, cell-based. Put shortly:
as §1
(The Griess reaction detects nitrite, a stable product of nitric oxide.)

As usually defined, the inhibition is the percentage by which the read-out fell short of the control. A higher inhibition goes with a response far below the control. One may read the IC50 as the concentration that inhibits the measured activity by half. Read a high IC50 as weaker potency in that assay.

Converted amounts (≈) assume the structure as drawn.

On to `CC(=O)OC[C@]12[C@H](OC(C)=O)[C@H](OC(C)=O)[C@@H]3[C@@H](OC(C)=O)[C@@]14O[C@@]3(C)COC(=O)c1cccnc1C(C)C(C)C(=O)O[C@@H]([C@H](OC(C)=O)[C@@H]2OC(=O)c1ccccc1)[C@]4(C)O` (some centres undefined) [MAYTEINE], for which the EC50 in the data set on KB and in the data set on COLO 205 was over 20 µg/mL throughout.

On to `CC1(C)[C@@H](O)CC[C@]2(C)[C@H]3CC=C4[C@@H]5C[C@](C)(C(=O)O)C[C@H](O)[C@]5(C)CC[C@@]4(C)[C@]3(C)CC[C@@H]12` [MAYTENFOLIC ACID], for which the EC50 with KB and with COLO 205 was over 20 µg/mL in each case.

Take `CO[C@H]1CC[C@]2(C)[C@H]3C(=O)C[C@@H]4C5=CC(C)(C)CC[C@]5(C)CC[C@@]4(C)[C@]3(C)CC[C@H]2C1(C)C` [LAXIFOLONE A]: in data set [1], the viability was over 95%. In the data set with RAW264.7 [2], this compound yielded an inhibition at 200 µg/mL of over 80%. Also, in the data set with RAW264.7 [3], the half-maximal inhibitory concentration (IC50) worked out at 120 µg/mL (≈ 264 µM).

Take `CC(=O)OC[C@]12[C@H](OC(C)=O)[C@H](OC(C)=O)[C@@H]3[C@@H](OC(=O)c4ccccc4)[C@@]14O[C@@]3(C)COC(=O)c1cccnc1C(C)C(C)C(=O)O[C@@H]([C@H](OC(C)=O)[C@@H]2OC(=O)c1ccccc1)[C@]4(C)O` (some centres undefined): the EC50 in the data set with KB and in the data set on COLO 205 was over 20 µg/mL in each case.

As for `C[C@H]1C(=O)CC[C@@H]2[C@]1(C)CC(=O)[C@H]1[C@@]2(C)CC[C@@]2(C)[C@@H]3CC(C)(C)CC[C@]3(C)CC[C@]12C` [PUTRANJIVADIONE], the EC50 with KB and with COLO 205 was over 20 µg/mL in each case.

For `CC1(C)CC[C@]2(C)CC[C@]3(C)C(=CC(=O)[C@@H]4[C@@]5(C)CCC(=O)C(C)(C)[C@@H]5CC[C@]43C)[C@@H]2C1`, the EC50 in the data set with KB and with COLO 205 was over 20 µg/mL in each case.

With `CC(=O)OC[C@]12[C@H](O)[C@@H](OC(C)=O)[C@@H]3[C@@H](OC(C)=O)[C@@]14O[C@@]3(C)COC(=O)c1cccnc1[C@@H](C)[C@H](C)C(=O)O[C@@H]([C@H](OC(=O)c1ccc(=O)n(C)c1)[C@@H]2O)[C@]4(C)O` [EMARGINATINE E], the values for the EC50 with KB and with COLO 205 were 1.7 µg/mL (≈ 2.09 µM) and 4.1 µg/mL (≈ 5.03 µM), respectively.

As for `CC(=O)OC[C@]12[C@H](OC(C)=O)[C@H](OC(C)=O)[C@@H]3[C@@H](OC(=O)c4ccccc4)[C@@]14O[C@@]3(C)COC(=O)c1cccnc1[C@@H](C)[C@H](C)C(=O)O[C@@H]([C@H](O)[C@@H]2OC(=O)c1ccccc1)[C@]4(C)O` [EUOJAPONINE C], the EC50 in the data set on KB and in the data set on COLO 205 was over 20 µg/mL throughout.

In the case of `CC1(C)C(O)CC[C@]2(C)[C@H]3CC=C4[C@@H]5C[C@@]6(C)CC(OC6=O)[C@]5(C)CC[C@@]4(C)[C@]3(C)CC[C@@H]12` (some centres undefined), the EC50 in the data set with KB and in the data set with COLO 205 was over 20 µg/mL throughout.
